Series [1] relates to Mus musculus. Briefly: Toxicity in human MDA-MB-231 cells xenografted BALB/c nu mouse assessed as signs of organ toxicity at 60 mg/kg, ip qd for 19 days. Type of series: organism-based. The arrangement: dose 60 mg/kg, route intraperitoneal. The note with it: in vivo, 456 h. In general terms: In xenograft studies the graft and the host belong to different species.
A short description of series [2]: Stability in artificial gastric juice. Type of series: physicochemical. The note with it: simulated gi fluid.
The next series has as its system H22. Briefly: Antitumor activity against mouse H22 cells xenografted in Kunming mouse assessed as reduction of pulmonary metastatic nodes in lungs at 60 mg/kg, po qd for 14 days. Type of series: functional, organism-based. Further details: dose 60 mg/kg.
Series [3] has as its system Mus musculus. Briefly: Toxicity in mouse H22 cells xenografted Kunming mouse assessed as signs of organ toxicity at 60 mg/kg, po qd for 19 days. Type of series: organism-based. The note with it: in vivo, 456 h. Further details: dose 60 mg/kg, route oral.
For series [4], the system named is MDA-MB-231. Briefly: Antitumor activity against human MDA-MB-231 cells xenografted in BALB/c nu mouse assessed as tumor growth inhibition at 90 mg/kg, ip qd for 19 days relative to control. Type of series: functional. The note with it: route intraperitoneal.
Series [5] has as its system HCT-116. Briefly: Antitumor activity against human HCT116 cells xenografted in BALB/c nu mouse assessed as tumor growth inhibition at 90 mg/kg, po qd for 19 days relative to control. Type of series: functional.
Series [6] relates to HCT-116. Briefly: Antitumor activity against human HCT116 cells xenografted in BALB/c nu mouse assessed as tumor growth inhibition administered as po qd for 19 days relative to control. Type of series: functional, organism-based. The procedure, abridged: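 Female athymic BALB/c-nu mice, 5–6 weeks old, were inoculated subcutaneously in the right flank with RPMI1640/10% FBS-cultured tumor cells (5 × 10^6 for MDA-MB-231). At about 100 mm3 (~10 days), mice were randomized 6 per group and dosed orally or intraperitoneally for 19 days. Vehicle controls received PBS containing DMSO. TGI = (control − treated mean tumor weight)/control mean tumor weight, at end of treatment.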

The target in series [7] is 72 kDa type IV collagenase (Homo sapiens) (UniProt P08253). Briefly: Inhibition of MMP2.
In series [8] the target is Aminopeptidase N (Homo sapiens) (UniProt P15144). Briefly: Inhibition of aminopeptidase N.
For series [9], the system named is Mus musculus. Briefly: Toxicity in human MDA-MB-231 cells xenografted BALB/c nu mouse assessed as change in body weight at 90 mg/kg, ip qd for 19 days. Type of series: organism-based. Further details: dose 90 mg/kg, route intraperitoneal. The note with it: in vivo, 456 h. The procedure, abridged:
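Female BALB/c-nu mice, 5–6 weeks old, bearing subcutaneous right-flank xenografts. Mice were randomized 6 per group at about 100 mm3 tumor size. Dosing was oral or intraperitoneal for 19 days; controls received an equal volume of PBS containing DMSO. Body weight was monitored regularly during treatment, and tumors were measured by caliper every three days.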

Series [10] deals with Mus musculus. Briefly: Toxicity in human MDA-MB-231 cells xenografted BALB/c nu mouse assessed as signs of organ toxicity at 90 mg/kg, ip qd for 19 days. Type of series: organism-based. The arrangement: dose 90 mg/kg, route intraperitoneal. The note with it: in vivo, 456 h.
The next series addresses Histone deacetylase. Briefly: Inhibition of HDAC in human HeLa cell nuclear extracts using Boc-Lys (acetyl)-AMC as substrate after 30 mins by fluorescence assay. Type of series: protein assay. Put shortly: (§1)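 Enzyme (HeLa nuclear extract, HDAC6 or HDAC8) preincubated 5 min with a series of compound concentrations. Fluorogenic Boc-Lys(acetyl)-AMC substrate then added and incubated 37 °C for 30 min. Reaction stopped with developer containing trypsin and TSA, 20 min at 37 °C. Fluorescence read at ex 390/em 460 nm. Inhibition taken relative to control wells; IC50 from regression of concentration/inhibition data.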

In series [11] the target is T1, Protein deacetylase HDAC6 (Homo sapiens, UniProt Q9UBN7).
T1 sequence (Q9UBN7 whole entry): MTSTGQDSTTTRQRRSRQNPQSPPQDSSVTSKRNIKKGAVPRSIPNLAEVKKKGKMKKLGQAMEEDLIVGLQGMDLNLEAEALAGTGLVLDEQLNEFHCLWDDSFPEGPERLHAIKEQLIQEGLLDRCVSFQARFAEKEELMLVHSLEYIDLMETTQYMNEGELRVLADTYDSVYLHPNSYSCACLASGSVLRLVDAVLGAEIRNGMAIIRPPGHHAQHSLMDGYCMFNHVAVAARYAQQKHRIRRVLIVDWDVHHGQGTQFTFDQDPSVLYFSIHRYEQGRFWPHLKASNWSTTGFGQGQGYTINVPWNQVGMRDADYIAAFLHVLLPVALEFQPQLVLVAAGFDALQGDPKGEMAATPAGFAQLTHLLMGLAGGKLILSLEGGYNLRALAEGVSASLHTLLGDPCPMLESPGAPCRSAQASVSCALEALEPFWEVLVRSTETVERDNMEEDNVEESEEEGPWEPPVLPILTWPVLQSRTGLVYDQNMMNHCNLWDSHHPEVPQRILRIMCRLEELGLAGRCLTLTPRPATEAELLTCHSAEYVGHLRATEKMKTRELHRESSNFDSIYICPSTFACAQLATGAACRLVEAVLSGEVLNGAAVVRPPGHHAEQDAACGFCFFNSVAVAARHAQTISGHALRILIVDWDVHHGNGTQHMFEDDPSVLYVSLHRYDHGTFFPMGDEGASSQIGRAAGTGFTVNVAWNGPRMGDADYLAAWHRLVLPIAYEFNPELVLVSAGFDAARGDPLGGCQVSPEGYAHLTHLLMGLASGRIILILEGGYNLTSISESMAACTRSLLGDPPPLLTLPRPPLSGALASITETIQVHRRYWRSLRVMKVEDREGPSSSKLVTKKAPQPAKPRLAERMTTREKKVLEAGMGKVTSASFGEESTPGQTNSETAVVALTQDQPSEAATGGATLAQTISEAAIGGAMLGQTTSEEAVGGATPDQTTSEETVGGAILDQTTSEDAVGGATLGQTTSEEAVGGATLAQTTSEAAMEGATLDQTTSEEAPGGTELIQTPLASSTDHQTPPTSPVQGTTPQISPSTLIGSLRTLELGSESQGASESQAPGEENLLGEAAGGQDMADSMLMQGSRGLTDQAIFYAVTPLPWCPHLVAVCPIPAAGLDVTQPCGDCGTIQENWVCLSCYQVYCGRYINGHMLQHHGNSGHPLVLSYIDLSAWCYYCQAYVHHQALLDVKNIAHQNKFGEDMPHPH
Briefly: Inhibition of HDAC6 using Boc-Lys (acetyl)-AMC as substrate after 30 mins by fluorescence assay. The procedure, abridged: as §1

Series [12] has as its system MDA-MB-231. Briefly: Antiproliferative activity against human MDA-MB-231 cells after 48 hrs by MTT assay. Type of series: functional, cell-based. The note with it: MDA-MB-231, 48 h. The procedure, abridged:
(§2)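 Cells kept in RPMI1640 with 10% FBS at 37 °C, 5% CO2. Cells were passaged into 96-well plates the day before dosing and left ≥4 h before compound addition. Exposure was 48 h, then 0.5% MTT for 4 h. Formazan was extracted with DMSO for 15 min and read at 570 nm. IC50 was derived from inhibition ratios; mean of three experiments.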
Background: Tetrazolium assays rely on reduction of a dye to a coloured formazan, in cell work by metabolically active cells.

Another series deals with NB-4. Briefly: Antiproliferative activity against human NB4 cells after 48 hrs by MTT assay. The note with it: NB-4, 48 h. Type of series: functional, cell-based. The procedure, abridged: as §2

Activity calls are given as the source filed them. The calls are words filed in the database; no cut-off is given here.

72 kDa type IV collagenase (Homo sapiens), sequence (P08253 110-660 limits assumed): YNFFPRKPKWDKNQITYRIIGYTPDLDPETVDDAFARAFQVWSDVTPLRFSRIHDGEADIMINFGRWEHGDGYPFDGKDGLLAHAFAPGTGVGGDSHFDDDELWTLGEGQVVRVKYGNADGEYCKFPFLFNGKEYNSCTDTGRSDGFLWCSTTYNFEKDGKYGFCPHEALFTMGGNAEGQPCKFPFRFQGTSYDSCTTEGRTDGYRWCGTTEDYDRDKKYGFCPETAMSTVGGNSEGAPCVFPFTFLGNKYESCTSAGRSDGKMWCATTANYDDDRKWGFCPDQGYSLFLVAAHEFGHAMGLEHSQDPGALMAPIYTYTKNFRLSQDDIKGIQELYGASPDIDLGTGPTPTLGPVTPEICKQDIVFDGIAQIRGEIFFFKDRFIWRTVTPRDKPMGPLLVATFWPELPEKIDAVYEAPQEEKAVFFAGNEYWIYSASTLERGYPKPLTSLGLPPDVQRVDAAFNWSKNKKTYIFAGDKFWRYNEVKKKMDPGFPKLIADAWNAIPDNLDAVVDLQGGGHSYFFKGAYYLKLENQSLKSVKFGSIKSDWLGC
Aminopeptidase N (Homo sapiens), sequence (P15144 whole entry): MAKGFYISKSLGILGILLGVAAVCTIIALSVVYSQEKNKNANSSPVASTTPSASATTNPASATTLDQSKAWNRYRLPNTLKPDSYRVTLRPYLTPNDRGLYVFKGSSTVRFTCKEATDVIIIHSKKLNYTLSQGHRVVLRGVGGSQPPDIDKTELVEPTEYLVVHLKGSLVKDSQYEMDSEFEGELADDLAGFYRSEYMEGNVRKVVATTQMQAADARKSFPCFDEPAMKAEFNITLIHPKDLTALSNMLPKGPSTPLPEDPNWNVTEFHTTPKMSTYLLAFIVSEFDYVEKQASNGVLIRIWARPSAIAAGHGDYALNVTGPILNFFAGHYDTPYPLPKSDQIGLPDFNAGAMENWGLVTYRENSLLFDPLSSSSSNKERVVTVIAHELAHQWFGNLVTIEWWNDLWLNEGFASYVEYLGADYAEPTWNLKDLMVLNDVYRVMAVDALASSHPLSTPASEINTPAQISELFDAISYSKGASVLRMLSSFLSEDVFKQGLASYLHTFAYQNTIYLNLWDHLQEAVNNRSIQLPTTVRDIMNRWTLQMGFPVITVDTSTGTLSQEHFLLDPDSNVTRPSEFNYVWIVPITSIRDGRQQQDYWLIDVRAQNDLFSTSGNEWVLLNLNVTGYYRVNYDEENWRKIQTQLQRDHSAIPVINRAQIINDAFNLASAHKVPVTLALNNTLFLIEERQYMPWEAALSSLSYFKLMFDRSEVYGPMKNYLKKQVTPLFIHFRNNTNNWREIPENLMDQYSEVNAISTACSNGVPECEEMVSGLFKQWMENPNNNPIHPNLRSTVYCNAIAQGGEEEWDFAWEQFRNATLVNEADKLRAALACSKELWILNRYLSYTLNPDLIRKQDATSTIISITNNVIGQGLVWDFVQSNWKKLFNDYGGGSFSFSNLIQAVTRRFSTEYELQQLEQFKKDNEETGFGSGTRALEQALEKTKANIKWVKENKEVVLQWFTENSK

As to `CC[C@H](C)[C@H](NC(=O)CC(C)(C)C)C(=O)N1Cc2cc(OCC(=O)NO)ccc2C[C@H]1C(=O)Nc1ccc(OC)cc1`, the Activity entry with Mus musculus [1], with Mus musculus [3], with Mus musculus [9] and in the series with Mus musculus [10] was “Non-toxic” throughout. The Stability entry in [2] was “Stable”. Moreover, the outcome with H22 was Active. Besides, the inhibition in vivo at 90 mg/kg was 51% in the series on MDA-MB-231 [4] (Mus musculus, MDA-MB-231, ip, 456 h, read-out: TGI) and 59% with HCT-116 [5] (Mus musculus, HCT-116, 456 h, read-out: TGI). For the same compound, the T/C (usually the result in the treated group divided by that in the control group, in per cent) in the series on MDA-MB-231 [4] came to 37%; in the series with HCT-116 [5] it was 53%. Further, in the series on HCT-116 [6], the TGI result is “Dose-dependent effect”. In series [7], the inhibition entry is “inactive”. Besides, the inhibition entry in [8] is “Active”. For the same compound, the IC50 (as a rule, the concentration that gives 50% inhibition) against Histone deacetylase was determined as 52 nM; in series [11], 56 nM; in the series on MDA-MB-231 [12], 580 nM; with NB-4, 2690 nM.

These data come from ChEMBL document CHEMBL1828628, “Discovery of a tetrahydroisoquinoline-based hydroxamic acid derivative (ZYJ-34c) as histone deacetylase inhibitor with potent oral antitumor activities” (J Med Chem, 2011).
